Experimental findings from BindingDB's records for doi:10.1021/jm00130a016 (American Cyanamid, 1989) are described below.

Assay [1] has as its target T1, Sterol O-acyltransferase 1 (Homo sapiens, UniProt P35610).
T1 sequence (P35610 whole entry): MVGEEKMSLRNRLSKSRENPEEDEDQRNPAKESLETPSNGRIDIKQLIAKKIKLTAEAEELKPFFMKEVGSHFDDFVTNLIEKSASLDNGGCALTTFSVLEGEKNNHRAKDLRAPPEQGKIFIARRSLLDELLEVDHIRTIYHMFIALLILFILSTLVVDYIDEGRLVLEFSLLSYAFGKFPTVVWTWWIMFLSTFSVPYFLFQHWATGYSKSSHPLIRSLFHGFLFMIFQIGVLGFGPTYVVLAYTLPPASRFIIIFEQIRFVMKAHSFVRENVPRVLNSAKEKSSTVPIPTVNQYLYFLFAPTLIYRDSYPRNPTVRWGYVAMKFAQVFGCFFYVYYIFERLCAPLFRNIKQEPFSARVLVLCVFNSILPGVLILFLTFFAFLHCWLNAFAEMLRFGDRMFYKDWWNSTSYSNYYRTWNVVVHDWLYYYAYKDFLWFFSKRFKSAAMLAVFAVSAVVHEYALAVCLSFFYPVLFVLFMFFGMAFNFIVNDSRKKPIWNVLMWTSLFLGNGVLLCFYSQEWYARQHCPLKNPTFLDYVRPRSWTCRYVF
Briefly: In vitro inhibitory concentration against acyl coenzyme A:cholesterol acyltransferase derived from smooth muscle cells from thoracic aorta of monkeys. The essentials: (§1)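 Aortic smooth-muscle cells from African green monkey thoracic aorta, grown 48 h in DMEM/10% FCS with LDL from hypercholesterolemic monkeys plus graded compound concentrations (methanol). Albumin-bound [14C]oleate then added for 2.5 h; cells trypsinized, Folch lipid extraction, [14C]cholesteryl esters isolated by TLC and counted by scintillation; IC50 derived.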

Assay [2] addresses T1, Sterol O-acyltransferase 1. Briefly: In vitro inhibitory concentration against ACAT derived from smooth muscle cells from thoracic aorta of monkeys. The essentials: as §1
Assay [3] addresses T2, Sterol O-acyltransferase 1 (Rattus norvegicus, UniProt O70536).
T2 sequence (O70536 whole entry): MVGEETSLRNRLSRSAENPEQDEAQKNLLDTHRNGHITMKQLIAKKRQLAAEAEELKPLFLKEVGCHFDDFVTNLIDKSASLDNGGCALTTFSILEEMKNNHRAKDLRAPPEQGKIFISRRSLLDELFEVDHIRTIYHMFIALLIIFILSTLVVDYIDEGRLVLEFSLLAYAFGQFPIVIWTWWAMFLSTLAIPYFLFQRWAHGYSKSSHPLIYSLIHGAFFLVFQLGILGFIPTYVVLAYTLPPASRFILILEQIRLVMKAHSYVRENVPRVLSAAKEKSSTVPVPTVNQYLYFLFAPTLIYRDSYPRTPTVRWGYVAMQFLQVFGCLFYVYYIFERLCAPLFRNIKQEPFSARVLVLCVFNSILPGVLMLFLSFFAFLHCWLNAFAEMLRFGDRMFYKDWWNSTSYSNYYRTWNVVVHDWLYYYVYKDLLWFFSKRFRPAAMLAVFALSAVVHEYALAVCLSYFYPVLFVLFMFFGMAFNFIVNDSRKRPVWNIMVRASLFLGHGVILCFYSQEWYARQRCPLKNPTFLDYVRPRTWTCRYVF
Briefly: In vitro inhibitory concentration against […] derived from rat adrenals.

Assay [4] concerns the target T1, Sterol O-acyltransferase 1. Briefly: In vitro inhibitory concentration against […] derived from smooth muscle cells from thoracic aorta of monkeys.

As a reminder, the IC50 is the concentration that inhibits the measured activity by half. A higher IC50 goes with a need for much substance.

Consider `Cc1c(Cl)cccc1NC(=O)N(CCC(C)(C)C)Cc1cccs1`, for which the IC50 in assay [1] came to 6.3 µM.
Still for that read-out and setting: the value for `CCCCN(Cc1ccccc1)C(=O)Nc1c(Cl)cc(Cl)cc1Cl` was 3.62 µM; that for `CC(C)(C)CCN(Cc1cccs1)C(=O)Nc1ccc(F)cc1F` was 17 µM.
On the same count and under the same terms, the value for `CC(C)(C)CCN(Cc1cccs1)C(=O)Nc1c(Cl)cc(Cl)cc1Cl` was 2.62 µM; that for `CCCCN(CCCC)C(=O)Nc1ccc(C)c(Cl)c1` was 12.8 µM.
The same measure, in the same setting: under `CCCCN(Cc1ccccc1)C(=O)Nc1ccc(C)cc1C` stands 1.83 µM.
Regarding `O=C(Nc1cccc(Cl)c1)N(Cc1ccccc1)Cc1ccccc1`, the IC50 in assay [1] was 39.9 µM.
As to `CCCCN(C(=O)Nc1ccc(C)cc1C)c1ccccc1`, the midpoint of inhibition in assay [2], the IC50, lay at 26.9 µM.
Still for that read-out and setting: the value for `Cc1cc(C)c(NC(=O)N(Cc2ccccc2)Cc2ccccc2)cc1C` was 1.08 µM.
For the compound `CCCCCCCN(Cc1ccco1)C(=O)Nc1cc(C)c(C)cc1C`, the IC50 in assay [3] amounted to 2.24 µM; in assay [4], 0.14 µM.
`CCCCN(CCCC)C(=O)Nc1cccc(C)c1`: the IC50 in assay [1] turned out to be 24 µM.
